Measurements reported in ChEMBL document CHEMBL5712890, “Sensitivity and engineered resistance of myeloid leukemia cells to BRD9 inhibition” (Nat Chem Biol, 2016).
pKd: −log10 of the molar value. One block for each compound: values may come before it.

How the values were obtained:
Jurkat = experiment: Antiproliferative activity against human Jurkat cells assessed as inhibition of cell growth for 7 days by cell titre glo assay; format: functional; conditions: 168 h, time 7 day
Summary of the method: (§1)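 Human cancer cell lines in RPMI-1640 (leukemia) or DMEM (solid) with 10 % FBS, grown 7 days with rising inhibitor concentrations. Proliferation read by CellTiter-Glo, normalized to DMSO control.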

HL-60 = experiment: Antiproliferative activity against human HL-60 cells assessed as inhibition of cell growth for 7 days by cell titre glo assay; format: functional; conditions: HL-60, 168 h, time 7 day; summary of the method: as §1
[1] = Antiproliferative activity against mouse RN2 cells transduced with BRD9-BET assessed as inhibition of cell growth for 7 days by cell titre glo assay (reference value: 6.144 uM); conditions: RN2, 168 h
[2] = Antiproliferative activity against mouse RN2 cells transduced with BRD9 assessed as inhibition of cell growth for 7 days by cell titre glo assay (reference value: 6.144 uM); conditions: RN2, 168 h
[3] = Antiproliferative activity against mouse RN2 cells transduced with BRD9 assessed as inhibition of cell growth for 7 days by cell titre glo assay (reference value: 0.757 uM); conditions: RN2, 168 h
[4] = Antiproliferative activity against mouse RN2 cells transduced with BRD9-BET assessed as inhibition of cell growth for 7 days by cell titre glo assay (reference value: 0.757 uM); conditions: RN2, 168 h
[5] = target: T1, ATPase family AAA domain-containing protein 2B (Homo sapiens, UniProt Q9ULI0); experiment: Binding affinity to KIAA1240 (unknown origin) assessed as dissociation constant by bromoKdselect analysis
T1 sequence (Q9ULI0 whole entry): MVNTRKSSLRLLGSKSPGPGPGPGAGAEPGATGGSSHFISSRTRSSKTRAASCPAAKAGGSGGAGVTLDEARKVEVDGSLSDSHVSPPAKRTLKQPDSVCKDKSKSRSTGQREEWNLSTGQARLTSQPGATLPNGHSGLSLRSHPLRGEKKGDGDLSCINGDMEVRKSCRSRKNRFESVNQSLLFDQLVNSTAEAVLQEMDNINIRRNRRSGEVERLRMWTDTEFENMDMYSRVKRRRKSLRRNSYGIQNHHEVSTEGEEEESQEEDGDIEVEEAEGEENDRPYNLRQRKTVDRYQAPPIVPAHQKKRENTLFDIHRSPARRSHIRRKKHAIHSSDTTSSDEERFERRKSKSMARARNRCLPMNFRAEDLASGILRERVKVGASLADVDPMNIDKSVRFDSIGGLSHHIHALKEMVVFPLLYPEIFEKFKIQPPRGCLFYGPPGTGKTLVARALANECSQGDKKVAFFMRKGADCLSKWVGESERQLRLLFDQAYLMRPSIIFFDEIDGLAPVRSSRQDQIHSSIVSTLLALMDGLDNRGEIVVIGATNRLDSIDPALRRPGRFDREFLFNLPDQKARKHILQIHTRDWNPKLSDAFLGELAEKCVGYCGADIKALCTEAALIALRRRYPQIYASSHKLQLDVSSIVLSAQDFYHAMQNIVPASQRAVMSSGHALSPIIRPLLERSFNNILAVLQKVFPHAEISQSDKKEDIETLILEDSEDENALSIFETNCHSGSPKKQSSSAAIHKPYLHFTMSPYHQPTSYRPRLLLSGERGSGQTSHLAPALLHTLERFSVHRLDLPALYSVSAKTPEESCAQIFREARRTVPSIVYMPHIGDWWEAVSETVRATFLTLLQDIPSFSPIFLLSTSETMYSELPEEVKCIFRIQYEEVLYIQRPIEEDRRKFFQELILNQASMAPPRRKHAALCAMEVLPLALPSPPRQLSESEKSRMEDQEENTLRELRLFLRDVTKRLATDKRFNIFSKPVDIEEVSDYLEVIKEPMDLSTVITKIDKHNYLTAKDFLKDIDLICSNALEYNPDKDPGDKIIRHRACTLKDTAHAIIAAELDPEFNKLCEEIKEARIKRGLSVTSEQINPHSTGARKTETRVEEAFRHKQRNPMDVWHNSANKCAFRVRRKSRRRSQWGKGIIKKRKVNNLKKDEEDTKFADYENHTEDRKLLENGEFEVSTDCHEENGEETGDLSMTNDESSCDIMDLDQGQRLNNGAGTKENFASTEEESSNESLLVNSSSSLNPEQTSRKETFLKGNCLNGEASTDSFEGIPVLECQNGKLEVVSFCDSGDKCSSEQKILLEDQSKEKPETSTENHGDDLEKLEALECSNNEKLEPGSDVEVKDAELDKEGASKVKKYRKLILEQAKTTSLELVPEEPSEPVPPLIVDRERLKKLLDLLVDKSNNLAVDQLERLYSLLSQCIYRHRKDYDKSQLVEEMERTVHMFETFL

[6] = Antiproliferative activity against mouse RN2 cells transduced with BRD9-BET assessed as inhibition of cell growth for 7 days by cell titre glo assay (reference value: 610 nM); conditions: RN2, 168 h
[7] = Antiproliferative activity against mouse RN2 cells assessed as inhibition of cell growth for 7 days by cell titre glo assay; conditions: RN2, 168 h
[8] = Antiproliferative activity against mouse RN2 cells transduced with BRD9 assessed as inhibition of cell growth for 7 days by cell titre glo assay (reference value: 1709 nM); conditions: RN2, 168 h
[9] = Antiproliferative activity against mouse RN2 cells transduced with BRD9-BET assessed as inhibition of cell growth for 7 days by cell titre glo assay (reference value: 1709 nM); conditions: RN2, 168 h
[10] = Antiproliferative activity against mouse RN2 cells transduced with BRD9-BET assessed as inhibition of cell growth for 7 days by cell titre glo assay (reference value: 323 nM); conditions: RN2, 168 h
[11] = Antiproliferative activity against mouse RN2 cells transduced with BRD9 assessed as inhibition of cell growth for 7 days by cell titre glo assay (reference value: 323 nM); conditions: RN2, 168 h
[12] = Antiproliferative activity against mouse RN2 cells transduced with EZH2 harboring SET domain of EZH1 assessed as inhibition of cell growth for 7 days by cell titre glo assay (reference value: 5.1 uM); conditions: RN2, 168 h
[13] = Antiproliferative activity against mouse RN2 cells transduced with wild type EZH2 assessed as inhibition of cell growth for 7 days by cell titre glo assay (reference value: 5.1 uM); conditions: RN2, 168 h

GI50 (Jurkat): 10.5 µM | GI50 (HL-60): 5.03 µM
SMILES: Cc1cc(=O)n(C)c2cc(N3C(=O)CC[C@H](NS(=O)(=O)CC(C)C)[C@H]3c3ccc(Cl)cc3)ccc12
GI50 [1]: 9.38 µM | GI50 [2]: 6.87 µM

GI50 (Jurkat): 3.64 µM | GI50 (HL-60): 0.433 µM
SMILES: CCn1cc(-c2cccc(C(F)(F)F)c2)c2sc(C(=N)NC3CCS(=O)(=O)CC3)cc2c1=O
GI50 [3]: 1.25 µM | GI50 [4]: 2.69 µM

pKd [5]: 6.00
SMILES: COc1cc(-c2cn(C)c(=O)c3cnccc23)cc(OC)c1CN(C)C
GI50 [6]: > 10 µM | GI50 [7]: 0.476 µM

SMILES: COc1cc(-c2cc(C)c(=O)n(C)c2C)cc(OC)c1CN(C)C
GI50 [8]: 1.03 µM | GI50 [9]: > 10 µM

SMILES: COc1cc(-c2cn(C)c(=O)c3ccccc23)cc(OC)c1CN(C)C
GI50 [10]: 4.48 µM | GI50 [11]: 0.16 µM

SMILES: CC[C@H](C)n1cc(C)c2c(C(=O)NCc3c(C)cc(C)[nH]c3=O)cc(-c3ccc(N4CCNCC4)nc3)cc21 [GSK2816126]
GI50 [12]: > 10 µM | GI50 [13]: 6.2 µM
